The source of these data is ChEMBL document CHEMBL4130456 (ACS Med Chem Lett, 2017).

The nature of series [1]: Intrinsic clearance in rat liver microsomes assessed per mg protein. The series is classed as ADME, microsome. The settings on record: read-out: CLH. On the technique in general: Liver microsomes are vesicles of endoplasmic reticulum, rich in cytochrome P450 enzymes.
Series [2] concerns the target T1, Phosphatidylinositol 4,5-bisphosphate 3-kinase catalytic subunit beta isoform (Homo sapiens, UniProt P42338). The series can be described thus: Inhibition of recombinant human myristoylated PI3Kbeta catalytic domain expressed in Rat1 cells assessed as reduction in Akt phosphorylation at […] residue after 1 hr by alpha screen Surefire assay. The series is classed as cell-based. (Bead proximity is the source of the signal in Alpha formats.)

Series [3] has as its target Phosphatidylinositol 4,5-bisphosphate 3-kinase catalytic subunit gamma isoform (Homo sapiens, UniProt P48736). The series can be described thus: Inhibition of PI3Kgamma (unknown origin) using phosphatidyl inositol as substrate measured after 30 mins by Alexa Fluor647-labelled ADP tracer based TR-FRET assay. In general terms: In TR-FRET formats the signal depends on donor and acceptor labels being close together.

The target of series [4] is T2, Phosphatidylinositol 4,5-bisphosphate 3-kinase catalytic subunit delta isoform (Homo sapiens, UniProt O00329).
T2 sequence (O00329 whole entry): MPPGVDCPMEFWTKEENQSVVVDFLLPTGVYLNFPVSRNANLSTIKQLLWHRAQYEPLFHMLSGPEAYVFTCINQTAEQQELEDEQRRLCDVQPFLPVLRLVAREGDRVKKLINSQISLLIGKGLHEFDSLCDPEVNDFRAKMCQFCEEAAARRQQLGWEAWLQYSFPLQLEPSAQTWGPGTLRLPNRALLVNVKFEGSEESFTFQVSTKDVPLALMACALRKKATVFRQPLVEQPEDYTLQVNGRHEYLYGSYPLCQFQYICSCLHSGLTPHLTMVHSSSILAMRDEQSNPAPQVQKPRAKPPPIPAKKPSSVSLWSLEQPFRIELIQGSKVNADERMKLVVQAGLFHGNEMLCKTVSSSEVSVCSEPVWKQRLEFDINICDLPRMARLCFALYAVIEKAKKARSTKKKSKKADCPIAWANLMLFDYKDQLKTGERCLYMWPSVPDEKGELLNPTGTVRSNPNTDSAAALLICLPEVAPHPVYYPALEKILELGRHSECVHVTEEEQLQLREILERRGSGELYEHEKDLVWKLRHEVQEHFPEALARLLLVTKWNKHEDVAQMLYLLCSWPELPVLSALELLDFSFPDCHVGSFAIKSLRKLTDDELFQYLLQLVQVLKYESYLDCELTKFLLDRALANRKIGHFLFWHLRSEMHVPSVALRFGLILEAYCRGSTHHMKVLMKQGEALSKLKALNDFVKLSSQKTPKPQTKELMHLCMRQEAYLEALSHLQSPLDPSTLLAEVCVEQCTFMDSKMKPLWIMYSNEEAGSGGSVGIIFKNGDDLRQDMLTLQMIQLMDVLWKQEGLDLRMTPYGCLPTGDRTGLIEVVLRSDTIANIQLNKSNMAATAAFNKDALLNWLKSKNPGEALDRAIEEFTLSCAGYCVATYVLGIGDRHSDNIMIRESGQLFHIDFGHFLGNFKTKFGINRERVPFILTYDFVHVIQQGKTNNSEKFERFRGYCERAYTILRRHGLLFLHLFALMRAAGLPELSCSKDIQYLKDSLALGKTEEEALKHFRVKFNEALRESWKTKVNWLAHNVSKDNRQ
The series can be described thus: Inhibition of recombinant human myristoylated PI3Kdelta catalytic domain expressed in Rat1 cells assessed as reduction in Akt phosphorylation at […] residue after 1 hr by alpha screen Surefire assay. The series is classed as cell-based.

The target of series [5] is T1, Phosphatidylinositol 4,5-bisphosphate 3-kinase catalytic subunit beta isoform. Put plainly: Inhibition of recombinant PI3Kbeta (unknown origin) using phosphatidyl inositol/n-Octyl-glucoside as substrate measured after 60 mins by KinaseGlo assay.
Series [6] in a line: Inhibition of PI3Kdelta in 50% rat blood assessed as reduction in anti-IgM stimulated CD86 expression pretreated for 1 hr followed by anti-IgM stimulation after 24 hrs by flow cytometric analysis. The method in brief: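 Rat 50% whole blood; B cells stimulated with anti-IgM/IL-4; readouts pAKT or CD86.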
Series [7] deals with T3, Phosphatidylinositol 4,5-bisphosphate 3-kinase catalytic subunit delta isoform (Mus musculus, UniProt O35904).
T3 sequence (O35904 whole entry): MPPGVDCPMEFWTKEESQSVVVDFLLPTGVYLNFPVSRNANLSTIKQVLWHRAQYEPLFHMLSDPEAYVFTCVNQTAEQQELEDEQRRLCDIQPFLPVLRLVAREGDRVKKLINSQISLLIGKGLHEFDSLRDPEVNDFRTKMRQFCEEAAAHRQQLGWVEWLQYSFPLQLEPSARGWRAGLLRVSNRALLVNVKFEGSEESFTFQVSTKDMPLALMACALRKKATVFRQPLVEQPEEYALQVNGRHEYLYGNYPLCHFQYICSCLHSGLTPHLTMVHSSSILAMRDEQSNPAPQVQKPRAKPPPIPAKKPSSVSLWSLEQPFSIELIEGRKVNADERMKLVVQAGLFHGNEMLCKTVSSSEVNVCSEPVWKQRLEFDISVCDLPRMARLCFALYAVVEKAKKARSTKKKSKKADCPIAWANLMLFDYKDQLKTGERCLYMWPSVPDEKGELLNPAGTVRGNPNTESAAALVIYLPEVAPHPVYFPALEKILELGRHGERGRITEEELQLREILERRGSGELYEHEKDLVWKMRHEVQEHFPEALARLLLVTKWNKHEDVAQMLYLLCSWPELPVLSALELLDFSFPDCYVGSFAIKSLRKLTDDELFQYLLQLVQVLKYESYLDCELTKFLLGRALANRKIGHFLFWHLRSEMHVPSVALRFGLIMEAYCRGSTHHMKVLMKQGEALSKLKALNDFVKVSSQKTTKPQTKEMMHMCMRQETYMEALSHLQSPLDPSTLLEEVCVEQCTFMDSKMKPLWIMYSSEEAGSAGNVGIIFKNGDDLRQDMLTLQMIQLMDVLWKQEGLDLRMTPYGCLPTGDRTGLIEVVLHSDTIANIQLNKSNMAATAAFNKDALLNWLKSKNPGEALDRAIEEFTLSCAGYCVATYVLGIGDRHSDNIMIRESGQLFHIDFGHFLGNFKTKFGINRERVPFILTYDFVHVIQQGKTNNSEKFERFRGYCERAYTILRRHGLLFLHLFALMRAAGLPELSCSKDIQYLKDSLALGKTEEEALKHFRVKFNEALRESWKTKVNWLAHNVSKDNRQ
The series can be described thus: Inhibition of PI3Kdelta in Balb/c mouse splenocytes assessed as reduction in anti-IgM stimulated CD86 expression pretreated for 1 hr followed by anti-IgM stimulation after 24 hrs by flow cytometric analysis. The series is classed as cell-based.

Series [8] can be described thus: Lipophilicity, log P of the compound by artificial membrane based assay. The series is classed as physicochemical.
Series [9] can be described thus: Equilibrium solubility of the compound at pH 6.8 by LC-MS/MS analysis. The series is classed as physicochemical. The settings on record: buffer. The method in brief:
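High-throughput equilibrium solubility at pH 6.8, reported in mM.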

The target in series [10] is T2, Phosphatidylinositol 4,5-bisphosphate 3-kinase catalytic subunit delta isoform. Put plainly: Inhibition of PI3Kdelta (unknown origin) using phosphatidyl inositol as substrate measured after 60 mins by Alexa Fluor647-labelled ADP tracer based TR-FRET assay.
The target in series [11] is T4, Phosphatidylinositol 4,5-bisphosphate 3-kinase catalytic subunit alpha isoform (Homo sapiens, UniProt P42336). The series can be described thus: Inhibition of recombinant PI3Kalpha (unknown origin) using phosphatidyl inositol/n-Octyl-glucoside as substrate measured after 30 mins by KinaseGlo assay.
T4 sequence (P42336 whole entry, the tested form may be a part, canonical isoform): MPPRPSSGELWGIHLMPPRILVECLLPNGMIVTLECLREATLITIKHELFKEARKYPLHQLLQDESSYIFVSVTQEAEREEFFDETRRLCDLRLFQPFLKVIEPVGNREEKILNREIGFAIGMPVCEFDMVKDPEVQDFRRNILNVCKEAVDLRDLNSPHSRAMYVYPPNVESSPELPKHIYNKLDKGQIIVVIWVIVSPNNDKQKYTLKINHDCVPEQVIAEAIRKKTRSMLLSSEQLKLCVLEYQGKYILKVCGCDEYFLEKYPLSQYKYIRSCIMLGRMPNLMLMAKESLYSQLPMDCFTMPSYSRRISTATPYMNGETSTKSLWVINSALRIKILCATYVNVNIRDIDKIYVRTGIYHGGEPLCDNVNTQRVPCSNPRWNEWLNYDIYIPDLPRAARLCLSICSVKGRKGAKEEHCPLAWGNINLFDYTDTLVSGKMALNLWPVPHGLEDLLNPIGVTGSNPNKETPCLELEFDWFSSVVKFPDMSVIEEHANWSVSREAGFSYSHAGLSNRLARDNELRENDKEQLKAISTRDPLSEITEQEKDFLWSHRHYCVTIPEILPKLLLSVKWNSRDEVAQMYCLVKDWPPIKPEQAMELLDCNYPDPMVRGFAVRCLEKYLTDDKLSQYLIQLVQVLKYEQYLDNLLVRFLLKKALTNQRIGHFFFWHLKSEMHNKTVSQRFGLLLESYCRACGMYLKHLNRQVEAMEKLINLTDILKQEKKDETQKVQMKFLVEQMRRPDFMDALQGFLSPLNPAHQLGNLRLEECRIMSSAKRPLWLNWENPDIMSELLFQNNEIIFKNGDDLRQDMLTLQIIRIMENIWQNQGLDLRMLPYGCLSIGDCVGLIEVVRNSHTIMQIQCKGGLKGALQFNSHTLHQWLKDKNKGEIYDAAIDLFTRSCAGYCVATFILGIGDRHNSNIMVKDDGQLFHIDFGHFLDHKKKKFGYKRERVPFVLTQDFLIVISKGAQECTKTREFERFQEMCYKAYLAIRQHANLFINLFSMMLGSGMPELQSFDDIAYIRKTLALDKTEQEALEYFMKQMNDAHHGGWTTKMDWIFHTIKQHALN
Series [12] addresses T4, Phosphatidylinositol 4,5-bisphosphate 3-kinase catalytic subunit alpha isoform. Put plainly: Inhibition of recombinant human myristoylated PI3Kalpha catalytic domain expressed in Rat1 cells assessed as reduction in Akt phosphorylation at […] residue after 1 hr by alpha screen Surefire assay. The series is classed as cell-based.

≈ marks a conversion by molar mass, not a printed value.

T1 sequence (P42338 whole entry, the tested form may be a part, canonical isoform): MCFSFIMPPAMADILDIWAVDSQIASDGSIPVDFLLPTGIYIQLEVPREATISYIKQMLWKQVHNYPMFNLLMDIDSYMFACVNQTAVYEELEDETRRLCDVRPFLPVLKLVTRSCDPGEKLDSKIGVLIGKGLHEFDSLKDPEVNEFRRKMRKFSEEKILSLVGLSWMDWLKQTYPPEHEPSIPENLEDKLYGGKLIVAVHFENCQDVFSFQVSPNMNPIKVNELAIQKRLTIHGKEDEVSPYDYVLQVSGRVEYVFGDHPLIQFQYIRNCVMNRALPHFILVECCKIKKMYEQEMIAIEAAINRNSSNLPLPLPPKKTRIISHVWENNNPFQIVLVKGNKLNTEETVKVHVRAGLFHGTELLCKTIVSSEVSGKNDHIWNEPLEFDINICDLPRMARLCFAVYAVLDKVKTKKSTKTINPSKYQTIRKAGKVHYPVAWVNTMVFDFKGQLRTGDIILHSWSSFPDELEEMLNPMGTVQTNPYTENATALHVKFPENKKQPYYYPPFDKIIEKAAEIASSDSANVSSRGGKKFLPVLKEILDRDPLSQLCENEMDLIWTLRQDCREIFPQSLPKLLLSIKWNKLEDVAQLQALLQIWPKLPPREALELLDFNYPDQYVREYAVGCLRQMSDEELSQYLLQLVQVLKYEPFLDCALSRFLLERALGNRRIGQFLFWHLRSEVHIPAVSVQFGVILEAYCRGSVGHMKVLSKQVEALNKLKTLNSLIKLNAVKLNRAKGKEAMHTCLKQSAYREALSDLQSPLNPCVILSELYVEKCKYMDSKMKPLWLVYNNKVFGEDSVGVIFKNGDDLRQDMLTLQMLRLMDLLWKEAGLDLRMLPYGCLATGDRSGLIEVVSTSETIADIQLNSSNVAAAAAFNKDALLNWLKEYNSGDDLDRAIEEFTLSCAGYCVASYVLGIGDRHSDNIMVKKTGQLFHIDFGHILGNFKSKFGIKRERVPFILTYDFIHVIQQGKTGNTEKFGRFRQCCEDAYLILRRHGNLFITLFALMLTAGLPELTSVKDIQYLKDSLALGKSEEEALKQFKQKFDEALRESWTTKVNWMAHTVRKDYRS
Phosphatidylinositol 4,5-bisphosphate 3-kinase catalytic subunit gamma isoform, sequence (P48736 whole entry, canonical isoform): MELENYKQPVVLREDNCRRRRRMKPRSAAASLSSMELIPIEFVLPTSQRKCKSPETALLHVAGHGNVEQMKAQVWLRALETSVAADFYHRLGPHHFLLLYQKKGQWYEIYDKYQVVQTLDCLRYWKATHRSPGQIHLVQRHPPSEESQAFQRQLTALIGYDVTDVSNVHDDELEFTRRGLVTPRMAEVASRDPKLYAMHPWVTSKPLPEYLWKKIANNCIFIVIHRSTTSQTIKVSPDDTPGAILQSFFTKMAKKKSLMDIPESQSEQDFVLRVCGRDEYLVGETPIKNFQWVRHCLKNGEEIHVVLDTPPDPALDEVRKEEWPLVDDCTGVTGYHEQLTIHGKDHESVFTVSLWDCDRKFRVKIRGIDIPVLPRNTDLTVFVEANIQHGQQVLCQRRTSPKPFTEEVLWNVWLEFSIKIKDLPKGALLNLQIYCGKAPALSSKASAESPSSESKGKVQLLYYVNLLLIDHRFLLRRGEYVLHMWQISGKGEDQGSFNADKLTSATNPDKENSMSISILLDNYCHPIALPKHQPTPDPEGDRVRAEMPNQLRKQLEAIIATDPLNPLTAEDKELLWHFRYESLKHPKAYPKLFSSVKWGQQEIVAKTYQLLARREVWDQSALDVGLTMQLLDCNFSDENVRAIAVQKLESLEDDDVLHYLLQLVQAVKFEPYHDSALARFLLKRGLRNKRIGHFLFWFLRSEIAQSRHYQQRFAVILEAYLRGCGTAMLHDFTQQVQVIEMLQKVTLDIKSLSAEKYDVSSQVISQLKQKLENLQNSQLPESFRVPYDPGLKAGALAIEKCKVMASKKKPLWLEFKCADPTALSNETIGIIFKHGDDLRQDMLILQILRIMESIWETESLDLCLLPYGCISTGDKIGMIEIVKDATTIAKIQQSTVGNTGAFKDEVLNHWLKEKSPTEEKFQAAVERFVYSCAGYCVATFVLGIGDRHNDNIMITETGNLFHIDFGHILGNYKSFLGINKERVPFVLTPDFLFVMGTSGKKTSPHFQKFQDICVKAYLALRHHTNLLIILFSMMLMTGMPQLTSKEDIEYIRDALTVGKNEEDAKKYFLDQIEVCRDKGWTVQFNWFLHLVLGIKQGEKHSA

The term IC50 denotes the concentration that gives 50% inhibition. By logP is commonly meant a log measure of how a compound divides between an organic and an aqueous phase. A higher logP goes with higher lipophilicity. For orientation: thermodynamic solubility means solubility found after equilibrating the solid with the medium. Take `COc1ncc(N2CCc3ncnc(O[C@H]4CCN(C(=O)C5CCOCC5)C4)c3C2)cc1C`: the microsomal CLint in series [1] came out at 60 µL/min/mg. Moreover, the IC50 amounted to 6.79 µM in series [2]; 6.6 µM in series [3]; 0.143 µM in series [4]; 4.15 µM in series [5]; 0.092 µM in series [6]; 0.098 µM in [7]. Further, in series [10], the IC50 came out at 0.076 µM. The same compound had a logP in series [8] of 1.7. In series [9], this compound gave a solubility (thermodynamic) of over 1000 µM.

Regarding `COc1ccc(N2CCc3ncnc(-c4cccc(OC5CCN(C(C)=O)CC5)c4)c3C2)cn1`, the microsomal CLint in series [1] was determined as 197 µL/min/mg. Moreover, the IC50 in series [2] was over 10 µM; in series [3], over 9.1 µM; in [4], 0.374 µM; in series [5], 8.94 µM; in series [11], 2.02 µM; in [10] it was 0.083 µM. The IC50 in [12] came to 9.03 µM. In series [8], this compound yielded a logP of 2.2. In series [9], the solubility (thermodynamic) was over 1000 µM.

Regarding `COc1ccc(N2CCc3ncnc(-c4cccc(C(=O)N5CCN(C(C)=O)CC5)c4)c3C2)cn1`, in series [1], the microsomal CLint was 91 µL/min/mg. The IC50 is over 10 µM in series [2]; over 9.1 µM in series [3]; 2.63 µM in [4]; over 9.1 µM in [5]; 6.94 µM in [11]; 0.065 µM in [10]. In [12], the IC50 was over 10 µM. Moreover, the logP in series [8] was 0.7. Further, the thermodynamic solubility in series [9] was over 1000 µM.

In the case of `CCC(=O)N1CC[C@H](Oc2ncnc3c2CN(c2cnc(OC)c(C(F)(F)F)c2)CC3)C1`, the microsomal CLint in series [1] stood at 160 µL/min/mg. Moreover, the IC50 was 3.11 µM in [2]; over 9.1 µM in series [3]; 0.131 µM in series [4]; 1.71 µM in [5]; 0.027 µM in series [10]; 2.6 µM in series [12]. Besides, in series [8], the logP came out at 3.1. The solubility (thermodynamic) in series [9] worked out at 80 µM (≈ 36.1 µg/mL).

On to `COc1ncc(N2CCc3ncnc(O[C@H]4CCN(C(=O)C5CCOCC5)C4)c3C2)cc1C(F)(F)F`, for which the microsomal CLint in series [1] came out at 149 µL/min/mg. The IC50 in [2] was 3.58 µM; in [3] it was over 9.1 µM; in series [4], 0.037 µM; in series [5] it was 1.33 µM; in series [6] it was 0.058 µM; in series [7], 0.084 µM. The IC50 turned out to be 0.028 µM in [10] and 3.55 µM in series [12]. In addition, the logP in series [8] is 2.2. For the same compound, in series [9], the thermodynamic solubility is 270 µM (≈ 137 µg/mL).

As for `COc1ncc(N2CCc3ncnc(N[C@H]4CCN(C(=O)C5CCOCC5)C4)c3C2)cc1C(F)(F)F`, the microsomal CLint in [1] is 41 µL/min/mg. Besides, the IC50 stood at 3.99 µM in series [2]; 1.06 µM in series [3]; 0.3 µM in series [5]; 0.016 µM in [6]; 0.015 µM in series [7]; 0.044 µM in series [11]. In addition, the IC50 in series [10] turned out to be 0.004 µM; in series [12] it was 2.15 µM. Further, the logP in series [8] worked out at 2.9. This compound came in with a thermodynamic solubility in series [9] of 240 µM (≈ 122 µg/mL).

On to `CCC(=O)N1CC[C@H](Oc2ncnc3c2CN(c2ccc(OC)nc2)CC3)C1`, for which, in series [1], the microsomal CLint came to 35 µL/min/mg. The IC50 in series [2] is over 10 µM; in series [3], over 9.1 µM; in series [4] it was 5.39 µM; in series [5] it was 8.94 µM; in series [11], 6.66 µM; in series [10] it was 0.132 µM. In addition, the IC50 in series [12] is over 10 µM. This compound registered a logP in [8] of 2.2. The compound further had a solubility (thermodynamic) in series [9] of over 1000 µM.

On to `COc1ncc(N2CCc3ncnc(N[C@H]4CCN(C(=O)C5CCOCC5)C4)c3C2)cc1C`, for which the microsomal CLint in series [1] amounted to 22 µL/min/mg. Besides, the IC50 in series [2] amounted to 9.87 µM; in series [3], 3.29 µM; in series [4] it was 0.358 µM; in [5], 2.02 µM; in series [6], 0.074 µM; in series [7], 0.091 µM. The compound also gave an IC50 in series [10] of 0.03 µM. For the same compound, the logP in series [8] was 2.6. In addition, in series [9], the solubility (thermodynamic) was over 1000 µM.

`CCC(=O)N1CC[C@H](Nc2ncnc3c2CN(c2cnc(OC)c(C)c2)CC3)C1`: the IC50 was 7.91 µM in series [2]; 0.951 µM in [5]; 0.073 µM in [6]; 0.087 µM in series [7]; 7.41 µM in series [12]. Moreover, the logP in [8] was determined as 2.8. Also, in series [9], the solubility (thermodynamic) was over 1000 µM.
